Read-outs that look alike come from different tables or passages of the source.

The record followed here is paper PMC7614232 (Organic & biomolecular chemistry, 2022).

Common to all, as to format: biochemical
Test [1] addresses T1, AMAN-2 (Golgi α-mannosidase) (Caenorhabditis elegans, UniProt Q2PJ74).
T1 sequence (Q2PJ74 27-1145): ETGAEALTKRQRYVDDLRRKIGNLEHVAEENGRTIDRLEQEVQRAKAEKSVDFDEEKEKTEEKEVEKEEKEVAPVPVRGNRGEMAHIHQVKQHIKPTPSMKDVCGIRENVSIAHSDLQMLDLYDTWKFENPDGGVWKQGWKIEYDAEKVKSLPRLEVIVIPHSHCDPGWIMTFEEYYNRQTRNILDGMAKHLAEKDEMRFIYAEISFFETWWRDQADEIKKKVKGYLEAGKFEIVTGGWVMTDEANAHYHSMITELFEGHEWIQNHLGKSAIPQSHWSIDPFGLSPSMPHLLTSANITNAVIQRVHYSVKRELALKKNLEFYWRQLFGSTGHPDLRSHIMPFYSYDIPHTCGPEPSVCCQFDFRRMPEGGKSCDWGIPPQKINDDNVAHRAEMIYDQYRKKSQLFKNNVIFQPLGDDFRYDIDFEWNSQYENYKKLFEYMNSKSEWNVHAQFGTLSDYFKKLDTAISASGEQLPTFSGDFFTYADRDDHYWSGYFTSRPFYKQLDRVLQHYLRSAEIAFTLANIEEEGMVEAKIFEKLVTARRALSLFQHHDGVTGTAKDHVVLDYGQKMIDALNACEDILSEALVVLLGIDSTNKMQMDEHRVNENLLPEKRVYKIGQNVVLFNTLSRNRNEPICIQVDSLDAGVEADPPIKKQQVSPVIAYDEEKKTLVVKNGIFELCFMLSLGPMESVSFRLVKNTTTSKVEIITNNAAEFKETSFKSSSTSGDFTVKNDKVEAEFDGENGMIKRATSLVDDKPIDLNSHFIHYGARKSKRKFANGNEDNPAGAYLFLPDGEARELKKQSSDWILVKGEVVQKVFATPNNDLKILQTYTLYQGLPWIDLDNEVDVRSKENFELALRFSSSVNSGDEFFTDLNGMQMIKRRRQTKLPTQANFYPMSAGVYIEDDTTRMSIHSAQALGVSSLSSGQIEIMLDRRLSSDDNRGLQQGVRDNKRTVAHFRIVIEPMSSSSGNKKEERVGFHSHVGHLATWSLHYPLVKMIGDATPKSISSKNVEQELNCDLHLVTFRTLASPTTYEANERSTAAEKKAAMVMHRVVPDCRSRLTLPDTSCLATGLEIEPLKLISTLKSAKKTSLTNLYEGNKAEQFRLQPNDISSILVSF
The experiment in a line: α-mannosidase inhibition assay with pNP-Man, AMAN-2. Particulars: for SI^b = IC50(JBMan)/IC50(AMAN-2): selectivity index.

Test [2] concerns the target T2, LManII (lysosomal α-mannosidase) (Drosophila melanogaster, UniProt Q9VKV1).
T2 sequence (Q9VKV1 25-1080): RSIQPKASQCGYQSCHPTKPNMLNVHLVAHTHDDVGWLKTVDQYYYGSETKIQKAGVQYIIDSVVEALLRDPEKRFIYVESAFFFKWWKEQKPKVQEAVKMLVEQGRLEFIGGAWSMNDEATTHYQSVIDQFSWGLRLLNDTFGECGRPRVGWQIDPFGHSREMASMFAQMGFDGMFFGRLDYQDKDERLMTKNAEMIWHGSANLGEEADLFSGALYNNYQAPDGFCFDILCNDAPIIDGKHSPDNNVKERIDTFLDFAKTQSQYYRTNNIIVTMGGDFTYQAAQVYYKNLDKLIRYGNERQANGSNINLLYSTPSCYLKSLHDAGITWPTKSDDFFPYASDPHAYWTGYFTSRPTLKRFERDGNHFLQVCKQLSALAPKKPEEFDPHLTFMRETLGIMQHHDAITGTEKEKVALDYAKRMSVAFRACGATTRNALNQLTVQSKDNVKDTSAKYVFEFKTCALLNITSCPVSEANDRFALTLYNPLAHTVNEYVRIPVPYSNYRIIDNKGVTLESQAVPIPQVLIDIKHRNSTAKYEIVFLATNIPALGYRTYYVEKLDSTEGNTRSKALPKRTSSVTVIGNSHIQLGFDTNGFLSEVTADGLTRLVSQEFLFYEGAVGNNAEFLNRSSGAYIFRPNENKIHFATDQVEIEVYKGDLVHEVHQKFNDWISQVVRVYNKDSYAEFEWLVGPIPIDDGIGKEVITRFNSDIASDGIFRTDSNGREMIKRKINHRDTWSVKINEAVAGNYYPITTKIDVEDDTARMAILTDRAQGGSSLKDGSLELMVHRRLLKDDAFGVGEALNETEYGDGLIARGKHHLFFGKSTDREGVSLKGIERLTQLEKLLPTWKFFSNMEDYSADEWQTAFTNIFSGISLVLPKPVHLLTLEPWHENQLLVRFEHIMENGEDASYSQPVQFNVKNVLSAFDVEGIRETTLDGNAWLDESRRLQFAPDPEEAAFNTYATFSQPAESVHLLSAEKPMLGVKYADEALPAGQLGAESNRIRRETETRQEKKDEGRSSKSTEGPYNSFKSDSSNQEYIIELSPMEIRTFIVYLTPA
The experiment in a line: α-mannosidase inhibition assay with pNP-Man, LManII. Particulars: for Ki: Dixon plots, pNP-Man 0.5-4 mM. In outline: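 Recombinant Drosophila lysosomal α-mannosidase, isolated and purified, assayed in 50 mM acetate buffer at pH 5.2. Compound (50 mM DMSO solution diluted in water) preincubated with enzyme 5 min at rt before pNP-Man was added. Incubated 1-2 h at 37 °C, stopped with 0.5 M sodium carbonate, p-nitrophenol read at 405 nm. […] Three independent experiments in duplicate.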

For test [3], the system named is Golgi-type mannosidases (GMIIb and AMAN-2). The experiment in a line: inhibition of and selectivity toward Golgi-type mannosidases, stated jointly. Particulars: IC50(LManII)/IC50(GMIIb) or IC50(JBMan)/IC50(AMAN-2).
Setting [4] is: read-out: IC50 AMAN-2, 2 mM pNP-Man, pH 6.0.
Where [5] appears, read: read-out: Ki AMAN-2, Dixon plots, pNP-Man 0.5-4 mM, pH 6.0.
Setting [6] is: read-out: IC50 LManII, 2 mM pNP-Man, pH 5.2.

Usually IC50 stands for the point on the concentration scale where inhibition reaches its midpoint. For `OC[C@@H]1[C@H](O)[C@H](O)CN1Cc1ccccc1` [Compound 4, N-Benzyl-1,4-dideoxy-1,4-imino-d-lyxitol], in test [1], the IC50 worked out at 8.7 ± 0.1 µM and the “SI^b = IC50(JBMan)/IC50(AMAN-2)” value worked out at 124. The molecule also came in with an IC50 in test [2] of 675 ± 67 µM.
Broadly, the Ki is the dissociation constant of the complex between target and ligand, obtained from inhibition or displacement. For the molecule `Cl.N=C(N)NCc1ccc(CN2C[C@@H](O)[C@@H](O)[C@H]2CO)cc1` [Compound 9, 1,4-Dideoxy-N-4-guanidinomethylbenzyl-1,4-imino-d-lyxitol hydrochloride], the values for the IC50 in test [1] (setting [4]) and in test [2] (setting [6]) were 12.5 ± 0.1 µM and 340 ± 35 µM, respectively. For the same molecule, the inhibition constant Ki turned out to be 10.3 µM in test [1] (setting [5]) and 165 µM in test [2] (read-out: Ki LManII, pH 5.2). Moreover, in test [1], the “SI^b = IC50(JBMan)/IC50(AMAN-2)” value was found to be 9.
As to `OCC1C(O)C(O)CN1Cc1ccc(I)cc1` (stereo not drawn) [Compound 16, 1,4-Dideoxy-1,4-imino-N-4-iodobenzyl-d-lyxitol], the concentration for half-maximal inhibition (IC50) in test [1] (setting [4]) was determined as 3.5 ± 0.1 µM; in test [2] (setting [6]), 460 ± 53 µM. In addition, the “SI^b = IC50(JBMan)/IC50(AMAN-2)” value in test [1] is 269.
Take `OC[C@@H]1[C@H](O)[C@H](O)CN1Cc1ccc2ccccc2c1` [Compound 17, 1,4-Dideoxy-1,4-imino-N-(naphthalen-2-ylmethyl)-d-lyxitol]: the IC50 was found to be 2.4 ± 0.1 µM in test [1] (setting [4]); 7.6 µM in test [1] (read-out: IC50 AMAN-2, 2 mM pNP-Man, pH 6.0, listed as N-2-naphtylmethyl); 845 ± 170 µM in test [2] (setting [6]). In addition, the “SI^b = IC50(JBMan)/IC50(AMAN-2)” value in test [1] is listed as 812. Further, in test [3], the “selectivity index (SI) toward Golgi-type enzymes” value is over 100.
Regarding `OCC1C(O)C(O)CN1CCc1cccc2ccccc12` (stereo not drawn) [Compound 18, 1,4-Dideoxy-1,4-imino-N-(2-(naphthalen-1-yl)ethyl)-d-lyxitol], the IC50 came out at 0.21 ± 0.1 µM in test [1] (setting [4]) and 12 ± 1.3 µM in test [2] (setting [6]). In addition, the Ki in test [1] (setting [5]) was 0.15 µM; in test [2] (read-out: Ki LManII, pH 5.2), 3.9 µM. The “SI^b = IC50(JBMan)/IC50(AMAN-2)” value in test [1] came to 86.
Regarding `OC[C@@H]1[C@H](O)[C@H](O)CN1CC1CCCCC1` [Compound 19, N-Cyclohexylmethyl-1,4-dideoxy-1,4-imino-d-lyxitol], the IC50 in test [1] worked out at 17.3 ± 0.1 µM; in test [2] it was 190 ± 53 µM. In addition, the “SI^b = IC50(JBMan)/IC50(AMAN-2)” value in test [1] was 75.
As for `OC[C@@H]1[C@H](O)[C@H](O)CN1CC1CCOCC1` [Compound 20], the values for the IC50 in test [1] (setting [4]) and in test [2] (setting [6]) were 84.3 ± 0.1 µM and 980 ± 102 µM, respectively. For the same molecule, the “SI^b = IC50(JBMan)/IC50(AMAN-2)” value in test [1] was found to be 30.
As for `CCCCCCCCCCCCN1C[C@@H](O)[C@@H](O)[C@H]1CO` [Compound 21, 1,4-Dideoxy-N-dodecyl-1,4-imino-d-lyxitol], in test [1], it took 2.3 ± 0.1 µM to reach half-maximal inhibition (IC50) and the “SI^b = IC50(JBMan)/IC50(AMAN-2)” value was 9. In addition, inhibition in test [2] was half-maximal at 11.8 ± 1.2 µM (IC50).
On to `Cl.N=C(N)NCCCCCCCCCCN1C[C@@H](O)[C@@H](O)[C@H]1CO` [Compound 25, 1,4-Dideoxy-N-(10-guanidinodecyl)-1,4-imino-d-lyxitol hydrochloride], for which the IC50 in test [1] stood at 2.7 ± 0.1 µM; in test [2] it was 8.3 ± 2.1 µM. Also, the “SI^b = IC50(JBMan)/IC50(AMAN-2)” value in test [1] is listed as 3.
In the case of `Cl.N=C(N)CCCCCCCCCN1C[C@@H](O)[C@@H](O)[C@H]1CO` [Compound 26, N-(9-amidinononyl)-1,4-dideoxy-1,4-imino-d-lyxitol hydrochloride], in test [1], the midpoint of inhibition, the IC50, lay at 1.4 ± 0.1 µM; affinity was put at a Ki of 0.78 µM; the “SI^b = IC50(JBMan)/IC50(AMAN-2)” value worked out at 3. The IC50 in test [2] was 6.7 ± 1.2 µM. In test [2] (Ki LManII, pH 5.2), this molecule gave a Ki of 3.2 µM.
